Laboratory results as given in ChEMBL document CHEMBL4680134, “Structural optimization of natural product nordihydroguaretic acid to discover novel analogues as AcrB inhibitors” (Eur J Med Chem, 2020).

Legend:
Cell membrane [1] = test: Induction of inner membrane permeabilization in CCCP treated wild type Escherichia coli BW25113 at 64 to 256 ug/ml measured after 10 mins by Di0C2(3) probe based fluorimetric method; conditions: escherichia coli bw25113, 10 min, dose 64-256 µg/ml
Method in brief: (§1)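 Cells left untreated or exposed to compound at 8-256 µg/mL for 10 min, then DiOC2(3) added and fluorescence followed to plateau. Cells re-energized with 0.5% glucose; membrane potential build-up read as fluorescence rise to plateau, then dissipated with CCCP.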

[2] = molecular target: T1, Multidrug efflux pump subunit AcrB (Escherichia coli (strain K12)) (UniProt P31224); test: Inhibition of AcrB in Escherichia coli BW25113 assessed as potentiation of tetraphenylphosphonium induced antibacterial activity by measuring fold change in tetraphenylphosphonium MIC at 256 ug/ml measured after 18 hrs by checkerboard titration method relative to tetraphenylphosphonium alone; conditions: dose 256.0 µg/ml
T1 sequence (whole entry): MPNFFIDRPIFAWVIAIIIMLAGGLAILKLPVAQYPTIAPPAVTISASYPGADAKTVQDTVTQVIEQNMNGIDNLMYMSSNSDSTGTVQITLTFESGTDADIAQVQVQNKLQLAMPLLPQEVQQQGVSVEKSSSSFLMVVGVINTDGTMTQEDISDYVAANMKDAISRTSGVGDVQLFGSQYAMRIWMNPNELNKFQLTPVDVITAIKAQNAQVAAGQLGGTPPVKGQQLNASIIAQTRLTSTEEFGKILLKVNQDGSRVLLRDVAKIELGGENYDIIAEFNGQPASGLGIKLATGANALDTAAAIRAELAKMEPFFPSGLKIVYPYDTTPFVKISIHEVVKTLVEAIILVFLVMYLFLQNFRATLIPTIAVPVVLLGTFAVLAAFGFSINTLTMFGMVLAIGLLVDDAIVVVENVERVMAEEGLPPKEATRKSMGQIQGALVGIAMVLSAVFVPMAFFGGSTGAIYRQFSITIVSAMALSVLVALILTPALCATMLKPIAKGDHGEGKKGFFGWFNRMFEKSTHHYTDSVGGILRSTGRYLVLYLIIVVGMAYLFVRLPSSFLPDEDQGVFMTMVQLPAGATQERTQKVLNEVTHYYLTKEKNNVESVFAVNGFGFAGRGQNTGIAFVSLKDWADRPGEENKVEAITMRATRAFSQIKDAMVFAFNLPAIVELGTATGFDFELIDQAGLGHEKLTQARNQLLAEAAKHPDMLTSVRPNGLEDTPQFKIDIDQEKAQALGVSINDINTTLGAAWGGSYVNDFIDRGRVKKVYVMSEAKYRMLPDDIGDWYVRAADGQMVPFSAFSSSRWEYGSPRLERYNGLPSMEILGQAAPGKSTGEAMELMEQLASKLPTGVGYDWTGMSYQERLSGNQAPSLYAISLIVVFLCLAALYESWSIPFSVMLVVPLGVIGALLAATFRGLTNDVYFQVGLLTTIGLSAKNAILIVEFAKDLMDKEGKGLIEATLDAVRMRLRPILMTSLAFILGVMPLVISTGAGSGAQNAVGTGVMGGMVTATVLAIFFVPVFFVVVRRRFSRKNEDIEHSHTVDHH

[3] = molecular target: T1, Multidrug efflux pump subunit AcrB (Escherichia coli (strain K12)); test: Inhibition of AcrB in Escherichia coli BW25113 assessed as potentiation of chloramphenicol induced antibacterial activity by measuring fold change in chloramphenicol MIC at 256 ug/ml measured after 18 hrs by checkerboard titration method relative to chloramphenicol alone; conditions: dose 256.0 µg/ml
[4] = molecular target: T1, Multidrug efflux pump subunit AcrB (Escherichia coli (strain K12)); test: Inhibition of AcrB in Escherichia coli BW25113 assessed as potentiation of erythromycin induced antibacterial activity by measuring fold change in erythromycin MIC at 32 ug/ml measured after 18 hrs by checkerboard titration method relative to erythromycin alone; conditions: dose 32.0 µg/ml
Cell membrane [5] = test: Induction of inner membrane permeabilization in CCCP treated wild type Escherichia coli BW25113 measured after 10 mins by Di0C2(3) probe based fluorimetric method; conditions: escherichia coli bw25113, 10 min; method in brief: as §1

C[C@H](Cc1ccc(O)c(O)c1)[C@@H](C)Cc1ccc(O)c(O)c1 [MASOPROCOL]
Activity (Cell membrane [1]): Toxic

Oc1ccc(CCCCCc2ccc(O)c(O)c2)cc1O
fold change (FC) [2]: 32

Oc1ccc(CCCCc2cc(O)c(O)c(O)c2)cc1O
fold change (FC) [3]: 8

Cc1ccc(C(=O)NCCc2ccc(O)c(O)c2)cc1
fold change (FC) [4]: 4
Activity (Cell membrane [5]): Toxic
